Measured values published in ChEMBL document CHEMBL6182897, “Salamandamide Lipodipeptides Are Biosynthetic Intermediate Shunt Products of the Nonamodular Nonribosomal Peptide Assembly Lines of the Viscosin Family” (J Nat Prod, 2025).
Activity calls are given as the source filed them. The rule behind the calls is not given here.

Columns and labels:
SARS-CoV-2 [1] = experiment: Antiviral activity against SARS-CoV-2 expressing mNeonGreen infected in human Caco-2 cells at 0.26 MOI assessed as reduction in infection rate at 5 to 10 uM pre-treated with compound for 2.5 hrs followed by viral infection and measured after 48 hrs by Hoechst dye based analysis relative to control; assay type: functional, Severe acute respiratory syndrome coronavirus 2; design: scale not given: the % may be the effect or the level left; conditions: dose 5-10 µM, time 50.5 hrs
[2] = Cytotoxicity against human Caco-2 cells assessed as cell count for 48 hrs by Hoechst dye based analysis; assay type: toxicity
Caco-2 [3] = experiment: Cytotoxicity against human Caco-2 cells assessed as cell count up to 10 uM measured after 48 hrs by Hoechst dye based analysis; assay type: toxicity; conditions: caco-2, 48 h
Caco-2 [4] = experiment: Cytotoxicity against human Caco-2 cells assessed as cell count up to 10 uM by Hoechst dye based analysis; assay type: toxicity; conditions: caco-2, 10 µM
SARS-CoV-2 [5] = experiment: Antiviral activity against SARS-CoV-2 expressing mNeonGreen infected in human Caco-2 cells at 0.26 MOI assessed as reduction in infection rate at 2.5 to 10 uM for 48 hrs post infection by Hoechst dye based analysis relative to control; assay type: functional, Severe acute respiratory syndrome coronavirus 2; design: scale not given: the % may be the effect or the level left; conditions: dose 2.5-10 µM
SARS-CoV-2 [6] = experiment: Antiviral activity against SARS-CoV-2 expressing mNeonGreen infected in Caco-2 cells at 0.26 MOI assessed as reduction in infection rate for 48 hrs post infection by Hoechst dye based analysis; assay type: functional, organism-based; conditions: Severe acute respiratory syndrome coronavirus 2, Caco-2, 48 h
Homo sapiens = species: Homo sapiens; experiment: Inhibition of human leukocyte elastase using MeoSuc-Ala-Ala-Pro-Val-AMC as substrate incubated for 10 mins
Enterococcus faecium [7] = experiment: Antibacterial activity against Enterococcus faecium BM4147-1 assessed as bacterial growth inhibition incubated for overnight by CLSI-protocol based broth micro-dilution assay; assay type: functional, organism-based
In short: (§1)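 Broth microdilution MIC in cation-adjusted Mueller-Hinton medium, following CLSI. Compound in 2-fold serial dilution; bacteria at a final 5 × 10^5 CFU/mL. Incubated overnight at 37 °C. MIC taken as the lowest concentration preventing visible growth.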

Enterococcus faecium [8] = experiment: Antibacterial activity against Enterococcus faecium K209.5 assessed as bacterial growth inhibition incubated for overnight by CLSI-protocol based broth micro-dilution assay; assay type: functional, organism-based; in short: as §1
Staphylococcus aureus = experiment: Antibacterial activity against Staphylococcus aureus ATCC29213 assessed as bacterial growth inhibition incubated for overnight by CLSI-protocol based broth micro-dilution assay; assay type: functional, organism-based; in short: as §1
Klebsiella aerogenes = experiment: Antibacterial activity against Enterobacter aerogenes ATCC13048 assessed as bacterial growth inhibition incubated for overnight by CLSI-protocol based broth micro-dilution assay; assay type: functional, organism-based; in short: as §1
Enterococcus faecium [9] = experiment: Antibacterial activity against vancomycin-resistant Enterococcus faecium U200 assessed as bacterial growth inhibition incubated for overnight by CLSI-protocol based broth micro-dilution assay; assay type: functional, organism-based
In short: (§2)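 Broth microdilution per CLSI in cation-adjusted Mueller-Hinton medium (casein, beef extract, starch). Twofold serial compound dilutions were inoculated at a final 5 × 10^5 CFU/mL and incubated overnight at 37 °C. MIC was the lowest concentration with no visible growth.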

[10] = biological target: Procathepsin L (Homo sapiens) (UniProt P07711); experiment: Inhibition of human Cathepsin L using Z-Phe-Arg-pNA as substrate incubated for 60 mins
Procathepsin L (Homo sapiens), sequence (P07711 114-333 limits assumed): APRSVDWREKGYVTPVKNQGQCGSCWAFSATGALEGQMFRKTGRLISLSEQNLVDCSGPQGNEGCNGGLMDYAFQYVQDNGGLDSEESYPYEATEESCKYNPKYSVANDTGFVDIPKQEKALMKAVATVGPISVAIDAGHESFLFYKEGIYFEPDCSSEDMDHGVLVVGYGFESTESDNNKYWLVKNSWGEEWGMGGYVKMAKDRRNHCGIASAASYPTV

Neisseria gonorrhoeae [11] = experiment: Antibacterial activity against Neisseria gonorrhoeae ATCC19424 assessed as bacterial growth inhibition incubated for overnight by CLSI-protocol based broth micro-dilution assay; assay type: functional, organism-based
In short: (§3)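 Neisseria MIC by CLSI broth microdilution in cation-adjusted Mueller-Hinton medium supplemented with 2.5% fetal bovine serum. Compound in 2-fold serial dilution; final inoculum 5 × 10^5 CFU/mL. Incubated overnight at 37 °C. MIC is the lowest concentration with no visible growth.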

Candida albicans [12] = experiment: Antifungal activity against Candida albicans Tu02 assessed as inhibition of fungal growth incubated for 48 hrs by TECAN M200 microtiter plate reader analysis; assay type: functional, organism-based
In short: (§4)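 EUCAST broth microdilution with direct colony suspension inoculum of 0.5–2.5 × 10^5 CFU/mL, using clinical Candida isolates. Medium was MOPS-buffered RPMI 1640 with glucose to a final 2%, pH 7.0. Plates incubated 48 h at 37 °C, then read at 530 nm to give MIC.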

Escherichia coli [13] = experiment: Antibacterial activity against Escherichia coli C600 harboring Tn10 deltalpxC deltatolC mutant assessed as bacterial growth inhibition incubated for overnight by CLSI-protocol based broth micro-dilution assay; assay type: functional, organism-based; in short: as §2
Acinetobacter baumannii = experiment: Antibacterial activity against Acinetobacter baumannii 09987 assessed as bacterial growth inhibition incubated for overnight by CLSI-protocol based broth micro-dilution assay; assay type: functional, organism-based; in short: as §1
Candida albicans [14] = experiment: Antifungal activity against Candida albicans ATCC90028 assessed as inhibition of fungal growth incubated for 48 hrs by TECAN M200 microtiter plate reader analysis; assay type: functional, organism-based; in short: as §4
Enterococcus faecium [15] = experiment: Antibacterial activity against vancomycin-resistant Enterococcus faecium BM4147 assessed as bacterial growth inhibition incubated for overnight by CLSI-protocol based broth micro-dilution assay; assay type: functional, organism-based; in short: as §2
Escherichia coli [16] = experiment: Antibacterial activity against Escherichia coli ATCC25922 assessed as bacterial growth inhibition incubated for overnight by CLSI-protocol based broth micro-dilution assay; assay type: functional, organism-based; in short: as §1
Enterococcus faecalis = experiment: Antibacterial activity against Enterococcus faecalis ATCC29212 assessed as bacterial growth inhibition incubated for overnight by CLSI-protocol based broth micro-dilution assay; assay type: functional, organism-based; in short: as §1
Bacillus subtilis = experiment: Antibacterial activity against Bacillus subtilis 168 assessed as bacterial growth inhibition incubated for overnight by CLSI-protocol based broth micro-dilution assay; assay type: functional, organism-based; in short: as §1
HeLa = experiment: Cytotoxicity against human HeLa cells measured after 24 hrs by resazurin staining based analysis; assay type: functional, cell-based
In short: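 HeLa cells in RPMI with 10% FBS were seeded at 1 × 10^4 per well onto 2-fold compound dilutions, run in duplicate. Incubation was 24 h at 37 °C, 5% CO2. Resazurin was then added (200 μM final) and incubated overnight. Resorufin fluorescence (ex 560/em 600 nm) was read relative to untreated control.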

Candida tropicalis = experiment: Antifungal activity against Candida tropicalis Tu05 assessed as inhibition of fungal growth incubated for 48 hrs by TECAN M200 microtiter plate reader analysis; assay type: functional, organism-based; in short: as §4
Enterococcus faecium [17] = experiment: Antibacterial activity against vancomycin-resistant Enterococcus faecium 6011 assessed as bacterial growth inhibition incubated for overnight by CLSI-protocol based broth micro-dilution assay; assay type: functional, organism-based; in short: as §2
Pseudomonas aeruginosa = experiment: Antibacterial activity against Pseudomonas aeruginosa ATCC27853 assessed as bacterial growth inhibition incubated for overnight by CLSI-protocol based broth micro-dilution assay; assay type: functional, organism-based; in short: as §1
Candida albicans [18] = experiment: Antifungal activity against Candida albicans Tu01 assessed as inhibition of fungal growth incubated for 48 hrs by TECAN M200 microtiter plate reader analysis; assay type: functional, organism-based; in short: as §4
Nakaseomyces glabratus = experiment: Antifungal activity against Candida glabrata Tu04 assessed as inhibition of fungal growth incubated for 48 hrs by TECAN M200 microtiter plate reader analysis; assay type: functional, organism-based; in short: as §4
Candida albicans [19] = experiment: Antifungal activity against Candida albicans Tu03 assessed as inhibition of fungal growth incubated for 48 hrs by TECAN M200 microtiter plate reader analysis; assay type: functional, organism-based; in short: as §4
Enterococcus faecium [20] = experiment: Antibacterial activity against Enterococcus faecium 115.2 assessed as bacterial growth inhibition incubated for overnight by CLSI-protocol based broth micro-dilution assay; assay type: functional, organism-based; in short: as §1
Neisseria gonorrhoeae [21] = experiment: Antibacterial activity against Neisseria gonorrhoeae S1441 assessed as bacterial growth inhibition incubated for overnight by CLSI-protocol based broth micro-dilution assay; assay type: functional, organism-based; in short: as §3
Klebsiella pneumoniae = experiment: Antibacterial activity against Klebsiella pneumoniae ATCC12657 assessed as bacterial growth inhibition incubated for overnight by CLSI-protocol based broth micro-dilution assay; assay type: functional, organism-based; in short: as §1
[22] = test system: Severe acute respiratory syndrome coronavirus 2; experiment: Inhibition of SARS CoV-2 MPro using Boc-Abu-Tle-Leu-Gln-AMC as substrate incubated for 10 mins
In short: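 Purified SARS-CoV-2 main protease (cysteine protease) was assayed with a fluorogenic peptide substrate. AMC release was followed continuously over 10 min.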

## CCCCCCC[C@@H](O)CC(=O)N[C@@H](CC(C)C)C(=O)N[C@H](CCC(N)=O)C(=O)N[C@H]1C(=O)N[C@H](C(C)C)C(=O)N[C@H](CC(C)C)C(=O)N[C@H](CO)C(=O)N[C@@H](CC(C)C)C(=O)N[C@H](CO)C(=O)N[C@@H]([C@@H](C)CC)C(=O)O[C@@H]1C
SARS-CoV-2 [1]
  Activity: 85%
[2]
  CC50 at 48 h: > 20 µM
Caco-2 [3]
  Activity: Non-toxic
Caco-2 [4]
  Activity: Non-toxic
SARS-CoV-2 [5]
  Activity: 60%
SARS-CoV-2 [6]
  EC50: 3.3 µM

## CCCCCCC[C@@H](O)CC(=O)N[C@@H](CC(C)C)C(=O)N[C@@H](CCC(N)=O)C(=O)O
Homo sapiens
  inhibition: inactive
Enterococcus faecium [7]
  Activity: inactive
Enterococcus faecium [8]
  Activity: inactive
Staphylococcus aureus
  Activity: inactive
Klebsiella aerogenes
  Activity: inactive
Enterococcus faecium [9]
  Activity: inactive
[10]
  inhibition: inactive
Neisseria gonorrhoeae [11]
  Activity: inactive
Candida albicans [12]
  Activity: inactive
Escherichia coli [13]
  Activity: inactive
Acinetobacter baumannii
  Activity: inactive
Candida albicans [14]
  Activity: inactive
Enterococcus faecium [15]
  Activity: inactive
Escherichia coli [16]
  Activity: inactive
Caco-2 [3]
  Activity: Toxic
Enterococcus faecalis
  Activity: inactive
Bacillus subtilis
  Activity: inactive
HeLa
  Activity: inactive
Candida tropicalis
  Activity: inactive
Caco-2 [4]
  Activity: Toxic
Enterococcus faecium [17]
  Activity: inactive
Pseudomonas aeruginosa
  Activity: inactive
Candida albicans [18]
  Activity: inactive
Nakaseomyces glabratus
  Activity: inactive
Candida albicans [19]
  Activity: inactive
Enterococcus faecium [20]
  Activity: inactive
Neisseria gonorrhoeae [21]
  Activity: inactive
Klebsiella pneumoniae
  Activity: inactive
[22]
  inhibition: inactive
